Consider two compounds from PubChem BioAssay AID463171 (The Scripps Research Institute Molecular Screening Center, 2010).

This experiment concerns the target Cyclin-dependent kinase inhibitor 1B (Homo sapiens) (UniProt P46527). The experiment in a line: inhibitors of p27 turnover in HeLa cells, late-stage follow-up, counter-screen for Wee1 degradation inhibitor project, cell-based, luminescence, p27-luciferase fusion, powder samples (AID 463171). The following applies: HeLa p27-luciferase fusion stability, at 0.1 µM, hits give high values. In a few lines:
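Test system: human HeLa cells transiently expressing a p27-luciferase fusion reporter. Compound dosing: single nominal 100 nM (0.1 µM) compound dose. Incubation: 20 h compound treatment at 37 °C. Measured by: luminescence after addition of Brite-lite luciferase reagent. Measure: average fold change versus DMSO vehicle. Control set: DMSO vehicle-treated cells as reference. Repeats: quadruplicate wells.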
(Counterscreens check selectivity or assay interference.)

Calls of active or inactive are those of the source.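 The calls were made as follows: active = p27 reporter light at least 10 times the solvent-only level, showing blocked p27 breakdown; inactive = ratio under 10.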

Sequence of Cyclin-dependent kinase inhibitor 1B (Homo sapiens) (P46527 whole entry, looked up, the tested form may be a part): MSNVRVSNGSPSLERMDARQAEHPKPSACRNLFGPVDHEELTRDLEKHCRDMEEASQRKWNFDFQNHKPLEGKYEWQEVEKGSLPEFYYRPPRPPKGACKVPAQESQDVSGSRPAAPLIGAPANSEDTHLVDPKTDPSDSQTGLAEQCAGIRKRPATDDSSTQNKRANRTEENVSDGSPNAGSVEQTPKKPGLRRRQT

As to `O=[N+]([O-])c1cccc2[nH]c(CNc3nc(N4CCOCC4)nc4c3ncn4-c3ccsc3)nc12`, the fold change was 4.61 (inactive).

As to `c1ccc2[nH]c(CNc3nc(N4CCOCC4)nc4c3ncn4-c3ccsc3)nc2c1`, the fold change was 3.13 (inactive).
